The test system of series [1] is Rattus norvegicus. In words: Antiinflammatory activity against Wistar rat assessed as inhibition of carrageenan induced edema volume at 37.3 uM/kg, po administered 1 hr prior carrageenan-challenge measured after 3 hrs post challenge. Type of series: functional. The method, boiled down:
(§1)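 Oral dose of 37.3 μM/kg. Carrageenan (1%) was injected intradermally into the left hindpaw 1 h later. Edema was measured 3 h and 6 h after challenge, and relative inhibition of the edema volume increase was calculated. Mean ± SEM, n = 3−6.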

Series [2] has as its target T1, Prostaglandin G/H synthase 2 (Homo sapiens) (UniProt P35354).
T1 sequence (whole entry): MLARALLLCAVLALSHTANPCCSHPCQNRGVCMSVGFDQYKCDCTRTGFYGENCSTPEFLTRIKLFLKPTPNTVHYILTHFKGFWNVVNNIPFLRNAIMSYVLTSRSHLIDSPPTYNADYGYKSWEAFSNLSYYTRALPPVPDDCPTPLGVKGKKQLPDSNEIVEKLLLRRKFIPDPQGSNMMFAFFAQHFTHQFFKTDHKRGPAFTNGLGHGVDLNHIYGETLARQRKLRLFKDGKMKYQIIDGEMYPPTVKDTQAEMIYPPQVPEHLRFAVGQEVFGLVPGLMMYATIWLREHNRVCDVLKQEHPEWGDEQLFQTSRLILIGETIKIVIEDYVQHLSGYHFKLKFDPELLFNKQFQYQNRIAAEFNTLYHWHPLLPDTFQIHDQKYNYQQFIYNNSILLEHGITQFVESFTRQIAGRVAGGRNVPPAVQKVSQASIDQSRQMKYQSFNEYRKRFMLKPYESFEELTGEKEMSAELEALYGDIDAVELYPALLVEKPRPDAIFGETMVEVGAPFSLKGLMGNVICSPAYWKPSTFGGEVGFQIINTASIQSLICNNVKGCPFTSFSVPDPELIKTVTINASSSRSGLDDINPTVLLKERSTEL
In words: Inhibition of LPS-stimulated human whole blood COX-2 assessed as inhibition of PGE2 production at 10 uM by EIA. In a few lines:
(§2)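 Human whole blood COX assay, with COX-1 and COX-2 read as prostaglandin biosynthesis. Relative inhibition (%) was taken at fixed test concentrations of 10 and 100 μM. Mean ± SEM, n = 3−6.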

Series [3] deals with Rattus norvegicus. In words: Antiinflammatory activity against Wistar rat assessed as inhibition of carrageenan induced edema volume at 3.73 to 37.3 uM/kg, po administered 1 hr prior carrageenan-challenge measured after 3 to 6 hrs post challenge. Type of series: functional, organism-based. The method, boiled down:
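Rats dosed orally at 3.73, 11.2 or 37.3 μM/kg. Carrageenan (1%) was injected intradermally into the left hindpaw 1 h after dosing. Footpad edema was measured 3 and 6 h after carrageenan, and relative inhibition of the edema volume increase was calculated. Mean ± SEM, n = 3−6.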
(In general: The carrageenan paw model is a standard test of acute inflammation.)

For series [4], the target named is T2, Prostaglandin G/H synthase 1 (Homo sapiens, UniProt P23219). In words: Inhibition of human whole blood COX-1 assessed as inhibition of TXB2 production at 100 uM by EIA. The method, boiled down:
as §2

The subject of series [5] is Rattus norvegicus. In words: Antiinflammatory activity against Wistar rat assessed as inhibition of carrageenan induced edema volume at 37.3 uM/kg, po administered 1 hr prior carrageenan-challenge measured after 6 hrs post challenge. The format is functional. In a few lines: as §1
Series [6] has as its target T2, Prostaglandin G/H synthase 1. In words: Inhibition of human whole blood COX-1 assessed as inhibition of TXB2 production at 10 uM by EIA. In a few lines: as §2
Series [7] addresses T1, Prostaglandin G/H synthase 2 (Homo sapiens). In words: Inhibition of LPS-stimulated human whole blood COX-2 assessed as inhibition of PGE2 production at 100 uM by EIA. In a few lines: as §2
The species named for series [8] is Homo sapiens. In words: Selectivity index, ratio of IC50 for human COX1 to IC50 for human COX2. In a few lines:
(§3)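 Human whole blood COX-1 and COX-2 assay run over a range of test concentrations. IC50 was fitted to a four-parameter logistic dose−response curve, and the COX-1/COX-2 ratio was computed from the two IC50 values. Mean ± SEM, n = 3−6.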

In series [9] the test system is Rattus norvegicus. In words: Toxicity in rat assessed as gastric ulcerogenic activity at 0.37 to 7.45 mM/kg, po measured after 8 hrs. The format is organism-based, Stomach. Conditions: in vivo. In a few lines:
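Rats were given oral doses of 0.37, 0.75, 1.12, 1.86, 3.73 or 7.45 mM/kg. Stomachs were removed 8 h later and scored for hemorrhagic damage. Mean ± SEM, n = 3−6.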

Series [10] has as its target T3, Prostaglandin G/H synthase 2 (Homo sapiens, UniProt P35354).
T3 sequence (P35354 whole entry): T1 sequence (whole entry)
In words: Inhibition of LPS-stimulated human whole blood COX-2 assessed as inhibition of PGE2 production by EIA. The method, boiled down:
as §3

Series [11] deals with T2, Prostaglandin G/H synthase 1. In words: Inhibition of human whole blood COX-1 assessed as inhibition of TXB2 production by EIA. In a few lines:
as §3

Molecules are shown by their SMILES. The source made the active and inactive calls. No cut-off for these calls is given here. Where only a bound is given, the exact number is not on record here.

By inhibition is commonly meant how much of the control response was suppressed. Usually IC50 stands for the concentration at which inhibition is half-maximal.

T2 sequence (P23219 whole entry): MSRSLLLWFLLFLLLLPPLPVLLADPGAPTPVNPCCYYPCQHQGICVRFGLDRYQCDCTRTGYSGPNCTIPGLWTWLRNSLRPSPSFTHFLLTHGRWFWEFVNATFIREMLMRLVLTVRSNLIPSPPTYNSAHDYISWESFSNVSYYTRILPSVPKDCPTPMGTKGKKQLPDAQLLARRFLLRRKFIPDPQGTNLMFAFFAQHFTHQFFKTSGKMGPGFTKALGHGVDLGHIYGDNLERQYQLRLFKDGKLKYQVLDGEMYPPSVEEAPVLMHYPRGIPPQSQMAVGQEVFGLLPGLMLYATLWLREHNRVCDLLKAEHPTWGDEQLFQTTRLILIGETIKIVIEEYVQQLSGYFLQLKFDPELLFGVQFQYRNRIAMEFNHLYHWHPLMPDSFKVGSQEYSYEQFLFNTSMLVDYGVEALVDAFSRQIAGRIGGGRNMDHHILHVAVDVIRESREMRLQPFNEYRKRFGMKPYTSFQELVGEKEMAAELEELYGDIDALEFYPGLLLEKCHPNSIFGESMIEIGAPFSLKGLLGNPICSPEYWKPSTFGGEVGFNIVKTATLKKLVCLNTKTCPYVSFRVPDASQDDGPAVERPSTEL

For `CC(C(=O)O)c1ccc(CC2CCCC2=O)cc1F` (configuration not stated), the “inhibition (INH)” value in series [1] is 41.8%; in series [5] it was 54.1%. Further, the inhibition was 44.2% in series [2], 85.7% in series [4], 32.7% in series [6] and 81.8% in series [7]. In addition, in series [3], the inhibition entry is “Active”. The Ratio IC50 in series [8] came to 1.7. Moreover, in [9], the Activity entry was “Non-toxic”.
On to `CC(C(=O)O)c1ccc(N[C@H]2CCC[C@@H]2O)cc1F` (some centres not stated), for which the “inhibition (INH)” value in series [1] is 20.6%; in [5], 5.7%. For the same compound, the inhibition came out at 45.3% in series [2], 83.4% in series [4], 54.6% in [6] and 77.6% in series [7]. Also, the IC50 in series [10] was found to be 14 µM; in series [11], 9 µM. The Ratio IC50 in [8] was 0.7.
Turning to `CCC(Cc1ccc(C(C)C(=O)O)c(F)c1)C(C)=O` (configuration not stated), the entries for the “inhibition (INH)” value in series [1] and in [5] were 20.9% and 20.2%, respectively. Also, the inhibition was determined as 0% in series [2], 98.1% in series [4], 78% in [6] and 82.2% in series [7].
Take `CC(C(=O)O)c1c(F)cc(CC2CCCC2=O)cc1F` (configuration not stated): the “inhibition (INH)” value turned out to be 21.6% in series [1] and 17.7% in [5]. The inhibition in series [2] was found to be 0%; in series [4] it was 79.3%; in series [6], 11.3%; in [7], 70.9%.
Consider `Cc1ccc(-c2cc(C(F)(F)F)nn2-c2ccc(S(N)(=O)=O)cc2)cc1`, for which, in series [8], the Ratio IC50 came to 22.7.
With `CC(C(=O)O)c1ccc(OC2CCCC2=O)cc1F` (configuration not stated), the “inhibition (INH)” value in series [1] came out at 30.3%; in series [5] it was 25%. Also, the inhibition in [2] is 27.6%; in series [4] it was 82.3%; in series [6] it was 80.6%; in series [7], 82.5%. For the same compound, the IC50 amounted to 24.1 µM in series [10] and 1.5 µM in [11]. Moreover, the Ratio IC50 in series [8] amounted to 0.1.
As for `CC(C(=O)O)c1ccc(Cc2ccco2)cc1F` (configuration not stated), the “inhibition (INH)” value in [1] was 38.9%; in [5], 45.8%. Moreover, the inhibition came out at 64.1% in [2], 79.9% in series [4], 26.3% in [6] and 96.1% in [7]. Moreover, the IC50 was 4.1 µM in series [10] and 21.6 µM in series [11]. Moreover, in series [8], the Ratio IC50 was found to be 5.3. Also, the Activity entry in series [9] is listed as “Non-toxic”.
For `CC(C(=O)O)c1ccc(N[C@H]2CCCC[C@@H]2O)cc1F` (some centres not stated), the “inhibition (INH)” value in series [1] and in series [5] was under 0% in each case. Moreover, the inhibition in [2] came to 28.3%; in series [4] it was 0%; in series [6] it was 0%; in [7] it was 76.7%.
On to `CC(C(=O)O)c1ccc(Cc2cccs2)cc1F` (configuration not stated), for which the “inhibition (INH)” value was 12.5% in series [1] and 28% in series [5]. Further, the inhibition in [2] is 45.8%; in [4] it was 76.5%; in series [6], 27.4%; in series [7], 89.2%. Further, the figures for the IC50 in series [10] and in [11] were 13 µM and 19.9 µM, respectively. For the same compound, the Ratio IC50 in series [8] worked out at 1.5.
Turning to `CCC(=O)C(C)Cc1ccc(C(C)C(=O)O)c(F)c1` (configuration not stated), the “inhibition (INH)” value in [1] and in series [5] was under 0% in each case. For the same compound, the inhibition was 0% in series [2], 13.5% in series [4], 0% in [6] and 0% in series [7].
As to `CC(C(=O)O)c1c(F)cc(CC2CCCC2=O)cc1-c1ccc(O)cc1` (configuration not stated), the “inhibition (INH)” value in series [1] and in series [5] was under 0% throughout. Further, the inhibition in [2] was determined as 15.4%; in series [4], 7.2%; in [6], 0%; in [7], 38%.
As for `CC(C(=O)O)c1ccc(NC2CCCCC2)cc1F` (configuration not stated), the entries for the “inhibition (INH)” value in [1] and in series [5] were under 0% and 19.2%, respectively. Besides, the inhibition in series [2] was found to be 0%; in series [4], 0%; in series [6], 0%; in series [7], 30%.
For `CC(C(=O)O)c1c(F)cc(CC2CCCC2=O)cc1Br` (configuration not stated), the “inhibition (INH)” value in [1] and in [5] was under 0% throughout. In addition, the inhibition is 0% in series [2], 49.7% in series [4], 13.8% in [6] and 0% in [7].
On to `CC(C(=O)O)c1ccc(S[C@H]2CCC[C@@H]2O)cc1F` (some centres not stated), for which the “inhibition (INH)” value in series [1] and in [5] was under 0% in each case. For the same compound, the inhibition in [2] was determined as 0%; in series [4], 47.6%; in series [6], 0%; in [7] it was 64.4%.
As for `CC(C(=O)O)c1ccc(SC2CCCC2=O)cc1F` (configuration not stated), the “inhibition (INH)” value worked out at 38% in series [1] and 27.2% in series [5]. Further, the inhibition in [2] was determined as 55.5%; in series [4], 60.7%; in series [6], 0%; in series [7] it was 93.1%.
Consider `CC(C(=O)O)c1cc(F)c(CC2CCCC2=O)cc1F` (configuration not stated), for which the “inhibition (INH)” value in [1] and in series [5] was under 0% each time. Moreover, the inhibition in [2] was found to be 15%; in series [4] it was 81%; in series [6], 0%; in series [7] it was 84.8%.
On to `CC(C(=O)O)c1ccc(CC2CCCC2=O)cc1` (configuration not stated) [LOXOPROFEN], for which the “inhibition (INH)” value in [1] was found to be 44%; in series [5], 53.1%. For the same compound, the inhibition in [2] was found to be 53.2%; in series [4], 87.5%; in [6], 35%; in [7], 97.4%. Moreover, the Ratio IC50 in series [8] was 2.3. Moreover, in series [9], the Activity result was “Toxic”.
Consider `CC(C(=O)O)c1ccc(Cc2ccoc2)cc1F` (configuration not stated), for which the “inhibition (INH)” value in [1] was found to be 32.7%; in series [5], 45.2%. Moreover, the inhibition in [2] worked out at 58.7%; in series [4], 57.5%; in [6] it was 30.9%; in series [7], 90.9%. Besides, the IC50 was 4 µM in [10] and 30.1 µM in [11]. Further, in series [8], the Ratio IC50 worked out at 7.6. Further, the Activity result in series [9] is reported as “Non-toxic”.
`CC(C(=O)O)c1ccc(SC2CCCC2)cc1F` (configuration not stated): the “inhibition (INH)” value is reported as under 0% in [1] and 9.5% in series [5]. Also, the inhibition was found to be 15.6% in series [2], 87.9% in series [4], 4.7% in [6] and 80.1% in series [7].
Take `CC(C(=O)O)c1ccc(O[C@H]2CCC[C@@H]2O)cc1F` (some centres not stated): the “inhibition (INH)” value is given as under 0% in series [1] and 13.3% in series [5]. The inhibition in series [2] was found to be 25.4%; in [4], 78.2%; in series [6], 10.4%; in [7] it was 80.2%.
In the case of `CC(C(=O)O)c1ccc(Cc2ccsc2)cc1F` (configuration not stated), the “inhibition (INH)” value in series [1] is listed as 40.2%; in series [5] it was 33.4%. Besides, the inhibition stood at 60.2% in series [2], 87.4% in [4], 53.9% in [6] and 99.5% in series [7]. In addition, the IC50 in [10] was 8.3 µM; in [11] it was 9.5 µM. Also, the Ratio IC50 in series [8] was found to be 1.2. In addition, in series [9], the Activity result is on record as “Toxic”.

Values taken from ChEMBL document CHEMBL2062479, “Synthesis and biological evaluation of derivatives of 2-{2-fluoro-4-[(2-oxocyclopentyl)methyl]phenyl}propanoic acid: nonsteroidal anti-inflammatory drugs with low gastric ulcerogenic activity” (J Med Chem, 2012).
